One may read the EC50 as the midpoint of the concentration-response curve. As a reminder, the Cmax is the peak of the concentration-time curve.

A short description of series [1]: Drug metabolism in Slc3a1-knockout mouse assessed as (2R)-2-amino-3-[[(2R)-2-amino-3-(1,8-diazaspiro[4.5]decan-8-yl)-3-oxo-propyl]disulfanyl]propanoic acid metabolite formation. The series is classed as ADME.
The test system of series [2] is Cystine. Nature of the series: Inhibition of L-cystine crystallization in millipore water at room temperature incubated for 72 hrs. The essentials:
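Supersaturated L-cystine (2.9 mM) in Millipore water was incubated with varying inhibitor concentrations for 72 h at room temperature and then centrifuged. L-cystine remaining in the supernatant was measured. EC50 was taken from dose–response curves as the concentration giving 50% inhibition of crystallization.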

Series [3] in a line: AUC (0 to t) in Slc3a1-knockout mouse at 150 micromol/kg, po or 30 micromol/kg, iv measured upto 24 hrs by LC-MS/MS analysis. The series is classed as ADME, organism-based. As to conditions: in vivo, dose 150 µmol/kg. In short, it runs like this: (§1)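 Male Slc3a1-knockout mice (4 per route) dosed once by oral gavage in normal saline (150 μmol/kg) or by tail vein injection (30 μmol/kg). Saphenous-vein blood drawn into heparinized capillaries before dosing and at 5, 15, 30 min and 1, 4, 8, 24 h. Plasma stored at −80 °C. Parent and mixed-disulfide metabolite M1 quantitated by LC-MS/MS against synthetic M1. Oral bioavailability derived from oral versus iv exposure.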

Series [4] can be described thus: Oral bioavailability in Slc3a1-knockout mouse at 150 micromol/kg or 30 micromol/kg measured upto 24 hrs by LC-MS/MS analysis. The series is classed as ADME, organism-based. To be noted: in vivo, at 150 µmol/kg. The essentials: as §1
Series [5] can be described thus: Observed apparent volume of distribution during terminal phase in Slc3a1-knockout mouse at 150 micromol/kg, po or 30 micromol/kg, iv measured upto 24 hrs by LC-MS/MS analysis. The series is classed as ADME, organism-based. To be noted: in vivo, dose 150 µmol/kg. In short, it runs like this:
as §1

Series [6] is described as follows: Cmax in Slc3a1-knockout mouse at 150 micromol/kg, po or 30 micromol/kg, iv measured upto 24 hrs by LC-MS/MS analysis. To be noted: in vivo, dose 150 µmol/kg. The series is classed as ADME, organism-based. In short, it runs like this:
as §1

Series [7] in a line: Oral bioavailability in Slc3a1-knockout mouse by measuring total parent compound and (2R)-2-amino-3-[[(2R)-2-amino-3-(1,8-diazaspiro[4.5]decan-8-yl)-3-oxo-propyl]disulfanyl]propanoic acid metabolite at 150 micromol/kg or 30 micromol/kg measured upto 24 hrs by LC-MS/MS analysis. The series is classed as ADME, organism-based. To be noted: in vivo, at 150 µmol/kg. The essentials: as §1

A short description of series [8]: Toxicity in SLC3A1-knockout male mouse assessed as body weight at 150 micromol/kg, po administered daily for 8 weeks (reference value: 20.3 +/- 2.1 g). The series is classed as organism-based. To be noted: in vivo, 1344 h, dose 150 µmol/kg.
A short description of series [9]: Observed apparent oral clearance in Slc3a1-knockout mouse by measuring (2R)-2-amino-3-[[(2R)-2-amino-3-(1,8-diazaspiro[4.5]decan-8-yl)-3-oxo-propyl]disulfanyl]propanoic acid metabolite at 150 micromol/kg or 30 micromol/kg measured upto 24 hrs by LC-MS/MS analysis. As to conditions: in vivo, dose 150 µmol/kg. The series is classed as ADME. The essentials:
as §1

Series [10] has as its system Cystine. Nature of the series: Inhibition of L-cystine crystallization in aqueous solution assessed as ratio of step velocity in presence of compound to step velocity measured initially in absence of compound at 30 uM by atomic force microscopic analysis. In short, it runs like this: (§2)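 AFM on the {0001} face of L-cystine crystals. Crystals were regrown for 20 min under flowing supersaturated 2 mM L-cystine (20 mL/h). {1010} step velocity was measured without inhibitor (V0), then with inhibitor at 15, 30 or 45 μM (V). Images were taken about 25 min after inhibitor injection. Result reported as a V/V0 range.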

Series [11] can be described thus: Toxicity in SLC3A1-knockout male mouse assessed as animal death at 150 micromol/kg, po administered daily for 8 weeks. As to conditions: in vivo, 1344 h, dose 150 µmol/kg. The series is classed as organism-based. The essentials: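 Slc3a1-knockout male mice, 6 weeks old, bred by Slc3a1 × Slc3a1 mating; one pup per mating treated, one or more littermates as controls. Compound dissolved in water (18.9 mg/mL) and given by daily gavage of 100 μL (150 μmol/kg) for 8 weeks; controls received 100 μL water. Mice were sacrificed at study end, and kidneys and bladders were weighed.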

The nature of series [12]: Half life in Slc3a1-knockout mouse by measuring (2R)-2-amino-3-[[(2R)-2-amino-3-(1,8-diazaspiro[4.5]decan-8-yl)-3-oxo-propyl]disulfanyl]propanoic acid metabolite at 150 micromol/kg, po or 30 micromol/kg, iv measured upto 24 hrs by LC-MS/MS analysis. The series is classed as ADME, organism-based. As to conditions: in vivo, dose 150 µmol/kg. In short, it runs like this:
as §1

Series [13] is described as follows: Drug level in SLC3A1-knockout mouse urine assessed as (2R)-2-amino-3-[[(2R)-2-amino-3-(1,8-diazaspiro[4.5]decan-8-yl)-3-oxo-propyl]disulfanyl]propanoic acid metabolite concentration in urine at 30 micromol/kg, iv measured after 24 hrs. The series is classed as ADME, organism-based. To be noted: in vivo, dose 30 µmol/kg, read-out: Ct. The essentials:
(§3)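 Urine was collected 24 and 48 h after dosing. Parent and mixed-disulfide metabolite were measured, with the metabolite quantitated against chemically synthesized standard.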

A short description of series [14]: Toxicity in SLC3A1-knockout male mouse assessed as animal death at 150 micromol/kg, po administered daily for 4 weeks. As to conditions: in vivo, 672 h, dose 150 µmol/kg. The series is classed as organism-based.
A short description of series [15]: Half life in Slc3a1-knockout mouse at 150 micromol/kg, po or 30 micromol/kg, iv measured upto 24 hrs by LC-MS/MS analysis. The series is classed as ADME, organism-based. As to conditions: in vivo, dose 150 µmol/kg. The essentials: as §1
Series [16] is described as follows: Oral bioavailability in Slc3a1-knockout mouse by measuring (2R)-2-amino-3-[[(2R)-2-amino-3-(1,8-diazaspiro[4.5]decan-8-yl)-3-oxo-propyl]disulfanyl]propanoic acid metabolite at 150 micromol/kg or 30 micromol/kg measured upto 24 hrs by LC-MS/MS analysis. The series is classed as ADME, organism-based. To be noted: in vivo, at 150 µmol/kg. The essentials:
as §1

A short description of series [17]: Toxicity in SLC3A1-knockout male mouse assessed as increase in body weight at 150 micromol/kg, po administered daily for 8 weeks. The series is classed as organism-based. As to conditions: in vivo, 1344 h, at 150 µmol/kg.
The nature of series [18]: AUC (0 to t) in Slc3a1-knockout mouse by measuring (2R)-2-amino-3-[[(2R)-2-amino-3-(1,8-diazaspiro[4.5]decan-8-yl)-3-oxo-propyl]disulfanyl]propanoic acid metabolite at 150 micromol/kg, po or 30 micromol/kg, iv measured upto 24 hrs by LC-MS/MS analysis. The series is classed as ADME, organism-based. As to conditions: in vivo, dose 150 µmol/kg. In short, it runs like this: as §1

Series [19] has as its system Cystine. Briefly: Inhibition of L-cystine crystallization in aqueous solution assessed as ratio of step velocity in presence of compound to step velocity measured initially in absence of compound at 15 uM by atomic force microscopic analysis. The essentials: as §2
The nature of series [20]: Observed apparent volume of distribution during terminal phase in Slc3a1-knockout mouse by measuring (2R)-2-amino-3-[[(2R)-2-amino-3-(1,8-diazaspiro[4.5]decan-8-yl)-3-oxo-propyl]disulfanyl]propanoic acid metabolite at 150 micromol/kg, po or 30 micromol/kg, iv measured upto 24 hrs by LC-MS/MS analysis. To be noted: in vivo, dose 150 µmol/kg. The series is classed as ADME, organism-based. In short, it runs like this: as §1

Series [21] can be described thus: Observed apparent oral clearance in Slc3a1-knockout mouse at 150 micromol/kg or 30 micromol/kg measured upto 24 hrs by LC-MS/MS analysis. To be noted: in vivo, dose 150 µmol/kg. The series is classed as ADME. In short, it runs like this:
as §1

The subject of series [22] is Cystine. Briefly: Inhibition of L-cystine crystallization in aqueous solution assessed as ratio of step velocity in presence of compound to step velocity measured initially in absence of compound at 45 uM by atomic force microscopic analysis. In short, it runs like this:
as §2

Series [23] concerns Cystine. Nature of the series: In-vivo inhibition of L-cystine crystallization in SLC3A1-knockout male mouse assessed as reduction in stone formation in bladder at 150 micromol/kg, po administered daily for 8 weeks. On the set-up: scale not given: the % may be the effect or the level left. The series is classed as functional, organism-based. As to conditions: dose 150.0 µmol/kg.

A short description of series [24]: AUC (0 to t) in Slc3a1-knockout mouse by measuring total parent compound and (2R)-2-amino-3-[[(2R)-2-amino-3-(1,8-diazaspiro[4.5]decan-8-yl)-3-oxo-propyl]disulfanyl]propanoic acid metabolite at 150 micromol/kg, po or 30 micromol/kg, iv measured upto 24 hrs by LC-MS/MS analysis. The series is classed as ADME, organism-based. As to conditions: in vivo, dose 150 µmol/kg. The essentials: as §1

Series [25] is described as follows: Cmax in Slc3a1-knockout mouse by measuring (2R)-2-amino-3-[[(2R)-2-amino-3-(1,8-diazaspiro[4.5]decan-8-yl)-3-oxo-propyl]disulfanyl]propanoic acid metabolite at 150 micromol/kg, po or 30 micromol/kg, iv measured upto 24 hrs by LC-MS/MS analysis. As to conditions: in vivo, dose 150 µmol/kg. The series is classed as ADME, organism-based. In short, it runs like this:
as §1

Series [26] is described as follows: Drug level in SLC3A1-knockout mouse urine assessed as (2R)-2-amino-3-[[(2R)-2-amino-3-(1,8-diazaspiro[4.5]decan-8-yl)-3-oxo-propyl]disulfanyl]propanoic acid metabolite concentration in urine at 150 micromol/kg, po measured after 24 hrs. The series is classed as ADME, organism-based. As to conditions: in vivo, dose 150 µmol/kg, read-out: Ct. The essentials:
as §3

SMILES strings stand for the structures.

Turning to `N[C@@H](CSSC[C@H](N)C(=O)N1CCC2(CCCN2)CC1)C(=O)N1CCC2(CCCN2)CC1`, in series [1], the Drug metabolism result is given as “metabolite_detected”. In the series on Cystine [2], the EC50 came to 29.5 nM. In addition, the AUCt in series [3] turned out to be 18.542 µM·h; in series [18], 40.963 µM·h; in series [24] it was 59.505 µM·h. Moreover, the F in [4] is 16%; in series [7], 22%; in [16] it was 27%. Besides, the Vz/F_obs in series [5] is listed as 0.007 micromol/kg/nmol/L. In addition, the Cmax in series [6] worked out at 11.4 µM; in [25], 16.9 µM. Moreover, the Activity in [8] is 20.3 g; in series [11] it was “Non-toxic”; in [14], “Non-toxic”; in series [17], 14.6%; with Cystine [23] it was 8%. For the same compound, the CL/F_obs was found to be 0.003 micromol/kg/nmol/L/hr in series [9] and 0.008 micromol/kg/nmol/L/hr in [21]. Besides, the Ratio in the series with Cystine [10] was determined as 0.04; with Cystine [19] it was 0.01; in the series on Cystine [22], 0.01. Moreover, the figures for the t1/2 in [12] and in [15] were 2.4 h and 36 min, respectively. In addition, the concentration in series [13] was found to be 1000 nM; in series [26], 2100 nM. Besides, the Vz/F obs in [20] stood at 0.0108 micromol/kg/nmol/L.
For the compound `CN1CCN(C(=O)[C@@H](N)CSSC[C@H](N)C(=O)N2CCN(C)CC2)CC1`, the Drug metabolism result in [1] is listed as “metabolite_detected”. This compound came in with an EC50 in the series with Cystine [2] of 59.8 nM. Besides, the F in series [4] was 2.3%; in series [7], 18%; in series [16] it was 25%. The Ratio in the series on Cystine [10] was 0.32; in the series with Cystine [19], 0.52; with Cystine [22], 0.3.
Compound `COC(=O)[C@@H](N)CSSC[C@H](N)C(=O)OC` returned an EC50 in the series with Cystine [2] of 3530 nM. Besides, the Ratio in the series on Cystine [10] was 0.27; in the series with Cystine [19], 0.4; with Cystine [22], 0.21.
